According to ChEMBL document CHEMBL5370680, “Design and Biological Evaluation of Piperazine-Bearing Nitrobenzamide Hypoxia/GDEPT Prodrugs: The Discovery of CP-506” (ACS Med Chem Lett, 2023):

Legend:
[1] = Selectivity ratio of IC50 for antiproliferative activity against human SiHa cells assessed as inhibition of cell growth under aerobic condition to IC50 for antiproliferative activity against human SiHa cells assessed as inhibition of cell growth under anoxic condition; assay type: functional
Method in brief: (§1)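 Hypoxic cytotoxicity ratio is aerobic IC50 divided by anoxic IC50. Each IC50 comes from a 4 h drug exposure under aerobic or anoxic conditions, followed by 5 days' aerobic regrowth, relative to untreated controls.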

HCT-116 [2] = assay: Antiproliferative activity against human HCT-116 cells in three-dimensional cell culture multicellular layers assessed as log cell killing under anoxic condition at 100 uM; assay type: functional
Method in brief: (§2)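 HCT116 three-dimensional multicellular layers exposed to 100 μM prodrug under aerobic or anoxic conditions. Clonogenic survivors per MCL counted. Log cell kill = log CS(control) − log CS(treated). Mean of ≥3 independent experiments.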

SiHa [3] = assay: Antiproliferative activity against human SiHa cells assessed as inhibition of cell growth incubated for 4 hrs under aerobic condition and measured after 5 days regrowth under aerobic condition; assay type: functional, cell-based
Method in brief: (§3)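 Low-density monolayer antiproliferative assay. Cells exposed to prodrug for 4 h under aerobic or anoxic conditions, then regrown aerobically for 5 days. IC50 is the concentration giving 50% growth inhibition versus untreated controls. Mean values reported, CV <20%.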

HCT-116 [4] = assay: Antiproliferative activity against human HCT-116 cells in three-dimensional cell culture multicellular layers assessed as log cell killing under aerobic condition at 100 uM; assay type: functional; method in brief: as §2
[5] = Octanol/water partition coefficient, log D of the compound at pH 7.4; assay type: physicochemical
Method in brief: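 Octanol–water partition coefficient by shake-flask method at pH 7.4.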

HCT-116 [6] = assay: Antiproliferative activity against human HCT-116 cells assessed as inhibition of cell growth incubated for 4 hrs under anoxic condition and measured after 5 days regrowth under aerobic condition; assay type: functional, cell-based; method in brief: as §3
SiHa [7] = assay: Antiproliferative activity against human SiHa cells assessed as inhibition of cell growth incubated for 4 hrs under anoxic condition and measured after 5 days regrowth under aerobic condition; assay type: functional, cell-based; method in brief: as §3
HCT-116 [8] = assay: Antiproliferative activity against human HCT-116 cells overexpressing cytochrome P450 oxidoreductase assessed as inhibition of cell growth incubated for 4 hrs under anoxic condition and measured after 5 days regrowth under aerobic condition; assay type: functional, cell-based; method in brief: as §3
HCT-116 [9] = assay: Antiproliferative activity against human HCT-116 cells overexpressing cytochrome P450 oxidoreductase assessed as inhibition of cell growth incubated for 4 hrs under aerobic condition and measured after 5 days regrowth under aerobic condition; assay type: functional, cell-based; method in brief: as §3
[10] = Selectivity ratio of IC50 for antiproliferative activity against human HCT-116 cells assessed as inhibition of cell growth under aerobic condition to IC50 for antiproliferative activity against human HCT-116 cells assessed as inhibition of cell growth under anoxic condition; assay type: functional; method in brief: as §1
[11] = Selectivity ratio of IC50 for antiproliferative activity against human HCT-116 cells overexpressing cytochrome P450 oxidoreductase assessed as inhibition of cell growth under aerobic condition to IC50 for antiproliferative activity against human HCT-116 cells overexpressing cytochrome P450 oxidoreductase assessed as inhibition of cell growth under anoxic condition; assay type: functional; method in brief: as §1
HCT-116 [12] = assay: Antiproliferative activity against human HCT-116 cells assessed as inhibition of cell growth incubated for 4 hrs under aerobic condition and measured after 5 days regrowth under aerobic condition; assay type: functional, cell-based; method in brief: as §3
[13] = Selectivity ratio of IC50 for antiproliferative activity against wild type human NCI-H1299 cells to IC50 for antiproliferative activity against human NCI-H1299 cells expressing NfsA of Escherichia coli; assay type: functional; conditions: time 4 hrs
Method in brief: (§4)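 Ratio of mean IC50 in non-transfected wild-type cells to mean IC50 in the AKR1C3- or NfsA_Ec-transfected line. IC50 is from a 4 h prodrug exposure and 5 days' regrowth.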

[14] = Selectivity ratio of IC50 for antiproliferative activity against wild type human HCT-116 cells to IC50 for antiproliferative activity against human HCT-116 cells expressing NfsA of Escherichia coli; assay type: functional; conditions: time 4 hrs; method in brief: as §4
[15] = Selectivity ratio of IC50 for antiproliferative activity against wild type human HCT-116 cells to IC50 for antiproliferative activity against human HCT-116 cells expressing AKR1C3; assay type: functional; conditions: time 4 hrs; method in brief: as §4
HCT-116 [16] = assay: Antiproliferative activity against wild type human HCT-116 cells assessed as cell growth inhibition measured after 4 hrs; assay type: functional, cell-based; conditions: HCT-116, 4 h
Method in brief: (§5)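 Monolayer antiproliferative assay using wild-type cells and isogenic lines transfected with AKR1C3 or E. coli NfsA. Cells exposed to prodrug for 4 h, then regrown for 5 days. IC50 is 50% growth inhibition versus untreated controls. Mean values reported, CV <20%.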

NCI-H1299 [17] = assay: Antiproliferative activity against human NCI-H1299 cells expressing NfsA of Escherichia coli assessed as cell growth inhibition measured after 4 hrs; assay type: functional; conditions: NCI-H1299, 4 h; method in brief: as §5
NCI-H1299 [18] = assay: Antiproliferative activity against wild type human NCI-H1299 cells assessed as cell growth inhibition measured after 4 hrs; assay type: functional, cell-based; conditions: NCI-H1299, 4 h; method in brief: as §5
HCT-116 [19] = assay: Antiproliferative activity against human HCT-116 cells in three-dimensional cell culture multicellular layer expressing AKR1C3 assessed as fold change in plating efficiency at 10 uM; assay type: functional
Method in brief: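 100% AKR1C3-expressing HCT116 MCLs, against wild-type HCT116 MCLs, exposed to 10 μM prodrug. Clonogenic plating efficiency measured. Fold change is the plating-efficiency ratio between wild-type and transfected MCLs. ≥3 independent experiments.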

[20] = Selectivity ratio of IC50 for antiproliferative activity against wild type human NCI-H1299 cells to IC50 for antiproliferative activity against human NCI-H1299 cells expressing AKR1C3; assay type: functional; conditions: time 4 hrs; method in brief: as §4
HCT-116 [21] = assay: Antiproliferative activity against human HCT-116 cells in three-dimensional cell culture multicellular layer expressing NfsA of Escherichia coli assessed as fold change in plating efficiency at 10 uM; assay type: functional
Method in brief: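 Mixed MCLs of wild-type HCT116 with 3% NfsA_Ec-expressing cells, against 100% wild-type MCLs, exposed to 10 μM prodrug. Clonogenic plating efficiency measured. Fold change is the plating-efficiency ratio between wild-type and transfected MCLs. ≥3 independent experiments.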

NCI-H1299 [22] = assay: Antiproliferative activity against human NCI-H1299 cells expressing AKR1C3 assessed as cell growth inhibition measured after 4 hrs; assay type: functional, cell-based; conditions: NCI-H1299, 4 h; method in brief: as §5
HCT-116 [23] = assay: Antiproliferative activity against human HCT-116 cells expressing NfsA of Escherichia coli assessed as cell growth inhibition measured after 4 hrs; assay type: functional; conditions: HCT-116, 4 h; method in brief: as §5
HCT-116 [24] = assay: Antiproliferative activity against human HCT-116 cells expressing AKR1C3 assessed as cell growth inhibition measured after 4 hrs; assay type: functional, cell-based; conditions: HCT-116, 4 h; method in brief: as §5
[25] = Metabolic stability in mouse liver microsome assessed as half life in presence of NADPH by LC-MS/MS analysis; assay type: ADME; conditions: liver microsomes
Method in brief: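 Male mouse hepatic microsomes incubated with prodrug for 30 min, with or without NADPH cofactor. Percentage of parent compound remaining tracked from triplicate incubations. Half-life estimated from this loss.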

Row | SMILES | Ratio IC50 [1] | IC50 (SiHa [3]) [µM] | logD [5] | IC50 (HCT-116 [6]) [µM] | IC50 (SiHa [7]) [µM] | IC50 (HCT-116 [8]) [µM] | IC50 (HCT-116 [9]) [µM] | Ratio IC50 [11] | Ratio IC50 [13] | Ratio IC50 [14] | Ratio IC50 [15] | IC50 (HCT-116 [16]) [µM] | IC50 (NCI-H1299 [17]) [µM] | IC50 (NCI-H1299 [18]) [µM] | fold change (FC) (HCT-116 [19]) | Ratio IC50 [20] | fold change (FC) (HCT-116 [21]) | IC50 (NCI-H1299 [22]) [µM] | IC50 (HCT-116 [23]) [µM] | IC50 (HCT-116 [24]) [µM] | other results
1 | CN1CCN(C(=O)c2cc(N(CCBr)CCOS(C)(=O)=O)c(S(C)(=O)=O)cc2[N+](=O)[O-])CC1 | 12 | 561 | 0.3 | 23 | 47 | 1.6 | 139 | 87 |  |  |  |  |  |  |  |  |  |  |  |  | LCK (HCT-116 [2]): 0.016; LCK (HCT-116 [4]): 2.3; Ratio IC50 [10]: 16; IC50 (HCT-116 [12]): 368 µM
2 | CN1CCN(C(=O)c2cc(N(CCBr)CCBr)c(S(C)(=O)=O)cc2[N+](=O)[O-])CC1 | 15 | 241 | 1.4 | 24 | 16 | 0.88 | 82 | 93 | 636 | 1146 | 1.5 | 102 | 0.154 | 98 | 1.1 | 1 | 1531 | 102 | 0.089 | 70 | LCK (HCT-116 [2]): 0.016; LCK (HCT-116 [4]): 2.3; Ratio IC50 [10]: 6.6; IC50 (HCT-116 [12]): 160 µM
3 | CCN1CCN(C(=O)c2cc(N(CCBr)CCOS(C)(=O)=O)c(S(=O)(=O)CC)cc2[N+](=O)[O-])CC1 | >20 | > 300 | 1 | 18 | 15 | 2.8 | 122 | 44 |  |  |  |  |  |  |  |  |  |  |  |  | LCK (HCT-116 [2]): 0.016; LCK (HCT-116 [4]): 2.3
4 | CCS(=O)(=O)c1cc([N+](=O)[O-])c(C(=O)N2CCN(C(C)C)CC2)cc1N(CCBr)CCBr |  |  | 2.5 |  |  |  |  |  | 73 | 131 | 0.9 | 65 | 0.685 | 49 | 0.9 | 0.7 | 351 | 67 | 0.496 | 70 | 
5 | CCS(=O)(=O)c1cc([N+](=O)[O-])c(C(=O)N2CCN(C)CC2)cc1N(CCBr)CCBr |  |  | 2.2 |  |  |  |  |  | 156 | 359 | 1.1 | 83 | 0.546 | 85 | 1.1 | 1.5 | 709 | 58 | 0.231 | 73 | 
6 | CC(C)N1CCN(C(=O)c2cc(N(CCBr)CCBr)c(S(C)(=O)=O)cc2[N+](=O)[O-])CC1 |  |  | 1.9 |  |  |  |  |  | 206 | 462 | 1.2 | 61 | 0.287 | 59 | 0.9 | 0.9 | 1943 | 69 | 0.132 | 53 | 
7 | CCN1CCN(C(=O)c2cc(N(CCBr)CCOS(C)(=O)=O)c(S(C)(=O)=O)cc2[N+](=O)[O-])CC1 [CP-506] | 21 | 459 | 0.6 | 14 | 22 | 1.2 | 112 | 93 |  |  |  |  |  |  |  |  |  |  |  |  | LCK (HCT-116 [2]): 0.016; half-life [25]: 41.2 min; LCK (HCT-116 [4]): 2.3; Ratio IC50 [10]: 21; IC50 (HCT-116 [12]): 288 µM
8 | CS(=O)(=O)OCCN(CCBr)c1c(C(=O)NCCO)cc([N+](=O)[O-])cc1[N+](=O)[O-] | 7 | 19 | 1 | 2.5 | 2.7 | 0.14 | 41 | 293 | 2375 | 4125 | 60 | 66 | 0.048 | 114 | 100500 | 15 | 29 | 7.4 | 0.016 | 1.1 | Ratio IC50 [10]: 15; IC50 (HCT-116 [12]): 38 µM
